Only some compounds are listed: those with a hit (about 5.8% of all), similar ones and a draw of the others.
KDM4C inh – inhibitors of GASC-1 (KDM4C) histone demethylase, primary screen, biochemical, single concentration HTS | inhibition, % at 12.5 µM | hit rate 0.15% among 96,000 | GST-KDM4C 2-372, H3K9me3 peptide, LANCE TR-FRET;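 active = mean replicate inhibition above about 25%, with at least 55% of replicates also reaching it, limit read from the data, passing the limit was not always enough; inconclusive = only one of those two conditions met; inactive = neither condition met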
Target sequence (Q9H3R0 2-372 limits assumed): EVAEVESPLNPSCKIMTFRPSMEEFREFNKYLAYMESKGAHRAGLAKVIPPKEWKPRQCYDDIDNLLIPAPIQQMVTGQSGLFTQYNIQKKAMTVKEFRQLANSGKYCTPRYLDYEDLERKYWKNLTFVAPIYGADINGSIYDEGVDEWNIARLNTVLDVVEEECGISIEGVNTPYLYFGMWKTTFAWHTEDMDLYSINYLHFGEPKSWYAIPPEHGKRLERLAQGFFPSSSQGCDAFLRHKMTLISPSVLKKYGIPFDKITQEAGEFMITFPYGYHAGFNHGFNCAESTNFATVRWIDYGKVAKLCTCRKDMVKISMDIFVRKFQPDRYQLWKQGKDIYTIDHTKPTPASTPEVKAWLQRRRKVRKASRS
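Material: N-terminal GST-fused human GASC-1 (KDM4C) fragment, residues 2-372. Input: 10 nM enzyme. Incubation: enzyme reaction 30 min, then detection 60 min, both room temperature. Doses: one test concentration per compound. Read-out basis: inhibition from TR-FRET ratio decrease. Detection: LANCE TR-FRET, excitation 340 nm, emissions 618 and 671 nm.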
IDH1 R132H inh – inhibitors of IDH1 R132H reductase, primary screen, biochemical, plate reader, single point; AID 624101, 2012; diaphorase/resazurin fluorescence, 60 min; inhibition, % at 10 µM; hit rate 0.18% among 70,000; Isocitrate dehydrogenase [NADP] cytoplasmic (Homo sapiens), O75874; in the data active = inhibition above about 34%; inconclusive = no clear call, values can overlap the other calls; inactive = below about 11%
Pf Dd2 growth – P. falciparum Dd2 growth inhibitors, primary screen, SYBR Green fluorescence, single dose replicates; activity change, % at 10 µM; hit rate 2.3% among 94,000; AID 1159554, 2015; 72 h; active compounds read low; in the data active = activity change below about -80%; inconclusive = no clear call, values can overlap the other calls
T cruzi growth-1 – T. cruzi intracellular proliferation inhibitors, primary screen, cell-based, beta-gal Tulahuen parasites, NIH3T3 host, luminescence; T. cruzi beta-gal in NIH3T3, GalScreen luminescence, 90 h; inhibition, % at 8.34 µM; hit rate 5.9% among 77,000; AID 624255, 2012;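 active = mean inhibition above about 93%, with at least 55% of replicates each passing it, limit read from the data, passing the limit was not always enough; inconclusive = only one of those two conditions holds; inactive = neither condition holds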
T cruzi growth-2 – T. cruzi intracellular proliferation inhibitors, confirmation, cell-based, NIH3T3 host, beta-gal parasite, luminescence, cherry-pick | hit rate 72% among 5,600 | shares compounds with T cruzi growth-1 | inhibition, % at 8.35 µM | AID 651739, 2012 | T. cruzi beta-gal in NIH3T3, GalScreen luminescence, 90 h;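 active = mean replicate inhibition above about 95% and at least 55% of replicates individually reaching it, limit read from the data; inconclusive = only one of the two criteria is met; inactive = neither criterion is met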
T cruzi growth-3 – inhibitors of intracellular T. cruzi replication, confirmation, NIH3T3 host cells, beta-gal parasites, cherry-pick, set 2; shares compounds with T cruzi growth-1; T. cruzi beta-gal in NIH3T3, GalScreen luminescence, 90 h; inhibition, % at 2.09 µM; hit rate 21% among 5,600; AID 651740, 2012;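 active = mean inhibition above about 95%, with at least 55% of replicates also reaching it, limit read from the data; inconclusive = meets just one of the two conditions; inactive = meets neither condition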
3T3 cytotox – cytotoxicity in mouse NIH/3T3 fibroblasts, confirmation, cytotoxicity control for T. cruzi proliferation inhibitor project, cell-based, cherry-pick, single point. hit rate 14% among 5,600. cytotoxicity (signal decrease), % at 8.35 µM. shares compounds with T cruzi growth-1. AID 651742, 2012. NIH/3T3 viability, CellTiter-Glo ATP luminescence, 90 h;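 active = mean signal decrease across replicates above about 35% based on untreated-well scatter, with enough replicates individually passing, limit read from the data; inconclusive = no rule stated though some were filed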
NIH3T3 tox 2 – NIH/3T3 fibroblast cytotoxicity, confirmation, cytotoxicity control, cell-based, cherry-pick, single point, set 2; inhibition, % at 24.9 µM; hit rate 56% among 5,600; NIH/3T3 viability, CellTiter-Glo ATP luminescence, 90 h; AID 651744, 2012; shares compounds with T cruzi growth-1;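 active = mean loss of cell viability signal at or above a set limit, and enough replicates individually reaching it; inconclusive = meets only the mean limit or only the replicate share; inactive = meets neither condition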
Hits are given with their value; i = inactive; ? = inconclusive; nt = no result shown.

SMILES	KDM4C inh	IDH1 R132H inh	Pf Dd2 growth	T cruzi growth-1	T cruzi growth-2	T cruzi growth-3	3T3 cytotox	NIH3T3 tox 2
COc1ccc(Cl)cc1N(CC(=O)Nc1cc(Cl)ccc1C)S(C)(=O)=O	nt	i	nt	nt	nt	nt	nt	nt
Cc1ccccc1S(=O)(=O)N1CCCCN2[C@@H](CO)[C@H](c3ccc(-c4cccnc4)cc3)[C@@H]2C1	?	nt	i	102	102	i	i	38
Cc1ccccc1S(=O)(=O)N1CCCCN2[C@H](C1)[C@H](c1ccc(-c3cncnc3)cc1)[C@@H]2CO	i	nt	i	102	100	i	i	i
N#C[C@H]1[C@@H](c2ccc(C#CC3(O)CCCC3)cc2)[C@@H](CO)N1C(=O)C1CCCCC1	i	nt	i	i	nt	nt	nt	nt
C[C@@H]1CN([C@H](C)CO)C(=O)c2cc(NS(=O)(=O)c3cccs3)ccc2O[C@H]1CN(C)Cc1ccc(C(=O)Nc2ccccc2N)cc1	i	i	i	i	nt	nt	nt	nt
CC(C)CC#Cc1ccc2c(c1)O[C@H](CN(C)C(=O)NC(C)C)[C@@H](C)CN([C@H](C)CO)S2(=O)=O	i	i	i	i	nt	nt	nt	nt
C[C@H]1CN([C@@H](C)CO)S(=O)(=O)c2ccc(-c3ccncc3)cc2O[C@H]1CN(C)C(=O)c1ccc2c(c1)OCO2	i	i	i	102.3	102.8	i	i	43.7
C[C@@H]1CN([C@H](C)CO)S(=O)(=O)c2ccc(-c3cccc(F)c3)cc2O[C@H]1CN(C)S(=O)(=O)c1ccccc1	i	i	i	?	i	i	65	41
CC(C)c1ccc(NC(=O)CSc2nnc(-c3ccccc3O)n2C)cc1	nt	i	nt	nt	nt	nt	nt	nt
N#C[C@@H]1[C@@H](c2ccc(C#CC3CCCCC3)cc2)[C@H](CO)N1C(=O)Cc1ccccn1	i	nt	i	i	nt	nt	nt	nt
C[C@H](CO)N1C[C@H](C)[C@H](CN(C)S(=O)(=O)c2ccc(Cl)cc2)OCCCC[C@H](C)Oc2ccc(N(C)C)cc2C1=O	i	i	i	100.2	109.7	i	i	i
CC(C)CC#Cc1ccc2c(c1)O[C@H](CN(C)Cc1cccnc1)[C@@H](C)CN([C@@H](C)CO)S2(=O)=O	i	i	nt	99.8	i	101.9	i	104.3
CO[C@H]1CN(C)C(=O)c2cc(NC(=O)NC(C)C)ccc2OC[C@H](C)N(Cc2ccccn2)C[C@H]1C	i	i	i	106	i	i	i	i
C[C@H](CO)N1C[C@H](C)[C@@H](CN(C)S(C)(=O)=O)Oc2c(NC(=O)CCCCCC(=O)Nc3ccccc3N)cccc2C1=O	i	i	i	nt	nt	nt	nt	nt
CC(C)(C)C1CCc2c(sc(NC(=O)COc3ccccc3Cl)c2C(N)=O)C1 (stereo not given)	nt	i	nt	nt	nt	nt	nt	nt
C[C@@H]1CN([C@H](C)CO)S(=O)(=O)c2ccc(-c3ccccc3)cc2O[C@H]1CN(C)S(=O)(=O)c1ccccc1F	i	i	i	112	?	i	64	37
Cc1ccc(S(=O)(=O)N(C)C[C@H]2OCCCC[C@@H](C)Oc3ccc(NS(=O)(=O)c4ccc(Cl)cc4)cc3C(=O)N([C@H](C)CO)C[C@@H]2C)cc1	i	nt	i	i	nt	nt	nt	nt
Cc1ccc(NC(=O)c2ccc(S(=O)(=O)N3CC(C)CC(C)C3)cc2)c(C(=O)c2ccccc2)c1 (stereo not given)	nt	i	nt	nt	nt	nt	nt	nt
CC1CCc2c(sc3ncnc(SCC(=O)NC4CCCCC4)c23)C1 (stereo not given)	nt	i	nt	nt	nt	nt	nt	nt
C[C@H](CO)N1C[C@H](C)[C@H](CN(C)C)Oc2cc(-c3ccccc3F)ccc2S1(=O)=O	i	i	i	?	i	i	i	50
C[C@H](CO)N1C[C@H](C)[C@H](CN(C)Cc2ccc(Oc3ccccc3)cc2)Oc2ccc(NC(=O)Cc3ccccc3)cc2C1=O	i	i	i	?	i	i	i	101.7
C/C=C/c1ccc([C@H]2[C@@H](CO)N(c3ncc(CC)s3)[C@H]2C#N)cc1	i	nt	i	98	i	i	i	i
CCC(=O)NC[C@@H]1[C@H](c2ccc(-c3cccc(F)c3)cc2)[C@H](CO)N1C(=O)CC	i	nt	i	?	i	i	i	i
CC(Oc1ccccc1F)C(=O)Nc1ccccc1[N+](=O)[O-] (stereo not given)	nt	i	nt	nt	nt	nt	nt	nt
O=C(C[C@H]1C=C[C@H](NS(=O)(=O)c2ccc(F)cc2)[C@H](CO)O1)N1CCC(Cc2ccccc2)CC1	i	i	i	?	107	i	i	i
SMILES	KDM4C inh	IDH1 R132H inh	Pf Dd2 growth	T cruzi growth-1	T cruzi growth-2	T cruzi growth-3	3T3 cytotox	NIH3T3 tox 2
C[C@H]1CCCCO[C@@H](CN(C)Cc2ccc3c(c2)OCO3)[C@@H](C)CN([C@@H](C)CO)C(=O)c2cc(N(C)C)ccc2O1	nt	i	i	i	nt	nt	nt	nt
COc1cccc(NC(=O)CSc2nnc(-c3ccco3)n2-c2ccccc2)c1	nt	i	nt	nt	nt	nt	nt	nt
C[C@@H]1CCCCO[C@H](CN(C)Cc2ccc(C(F)(F)F)cc2)[C@H](C)CN([C@H](C)CO)C(=O)c2cc(NS(=O)(=O)c3cccs3)ccc2O1	i	nt	i	100.7	98.8	116.7	i	105.3
O=c1c2ccccc2nc(-c2cccs2)n1NCc1ccccc1F	nt	i	nt	nt	nt	nt	nt	nt
Cc1ccc(S(=O)(=O)N(C)C[C@H]2OCCCC[C@@H](C)Oc3ccc(NS(=O)(=O)c4ccccc4)cc3C(=O)N([C@@H](C)CO)C[C@H]2C)cc1	i	nt	i	?	109.3	i	i	i
COc1ccccc1-c1ccc([C@@H]2[C@@H](C#N)N(C(=O)C3CC3)[C@H]2CO)cc1	i	nt	i	103.8	i	i	i	i
Cc1noc(C)c1NC(=O)N(C)C[C@H]1OCc2cn(nn2)CCCC(=O)N([C@H](C)CO)C[C@@H]1C	nt	i	i	i	nt	nt	nt	nt
CNC[C@H]1OCc2cnnn2CCCC(=O)N([C@@H](C)CO)C[C@@H]1C	i	i	i	i	nt	nt	nt	nt
CCS(=O)(=O)Nc1ccc2c(c1)C(=O)N(C)C[C@H](OC)[C@H](C)CN(Cc1ccccn1)[C@H](C)CO2	i	i	i	99	i	i	i	i
COc1cccc(N(CC(=O)Nc2ccc(OC)c(Cl)c2)S(C)(=O)=O)c1	nt	i	nt	nt	nt	nt	nt	nt

From PubChem BioAssay
